This is an account of results in ChEMBL document CHEMBL3352737, “Discovery of potent and selective spiroindolinone MDM2 inhibitor, RO8994, for cancer therapy” (Bioorg Med Chem, 2014).

In one series the test system is RKO. Put plainly: Antiproliferative activity against wild-type p53 expressing human RKO cells assessed as inhibition of cell proliferation by MTT assay. The class given is functional, cell-based.
The test system of another series is SW480. The series can be described thus: Antiproliferative activity against p53 mutant expressing human SW480 cells assessed as inhibition of cell proliferation by MTT assay. The class given is functional, cell-based.
Series [1] can be described thus: Antiproliferative activity against wild-type p53 expressing human HCT116 cells assessed as inhibition of cell proliferation by MTT assay. The series is classed as functional, cell-based. Conditions: HCT-116.
For a further series, the system named is MDA-MB-435. The series can be described thus: Antiproliferative activity against p53 mutant expressing human MDA-MB-435 cells assessed as inhibition of cell proliferation by MTT assay. The class given is functional, cell-based.
In series [2] the target is T1, Tumour suppressor p53/oncoprotein Mdm2 (Homo sapiens, UniProt Q00987). The series can be described thus: Inhibition of p53-MDM2 (unknown origin) interaction using 0.02% BSA buffer after 1 hr by HTRF assay. The series is classed as protein assay.
T1 sequence (P04637 whole entry): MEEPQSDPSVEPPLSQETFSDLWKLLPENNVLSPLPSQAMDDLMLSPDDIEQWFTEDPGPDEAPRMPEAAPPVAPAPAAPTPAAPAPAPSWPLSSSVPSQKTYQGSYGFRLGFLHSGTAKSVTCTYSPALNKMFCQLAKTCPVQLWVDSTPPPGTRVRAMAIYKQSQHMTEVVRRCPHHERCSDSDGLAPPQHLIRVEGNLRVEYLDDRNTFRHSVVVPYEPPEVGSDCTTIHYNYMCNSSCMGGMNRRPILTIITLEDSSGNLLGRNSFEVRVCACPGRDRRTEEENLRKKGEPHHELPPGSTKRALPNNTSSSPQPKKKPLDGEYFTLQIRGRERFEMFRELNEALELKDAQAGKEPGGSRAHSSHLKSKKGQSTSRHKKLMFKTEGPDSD
T1 sequence (Q00987 whole entry): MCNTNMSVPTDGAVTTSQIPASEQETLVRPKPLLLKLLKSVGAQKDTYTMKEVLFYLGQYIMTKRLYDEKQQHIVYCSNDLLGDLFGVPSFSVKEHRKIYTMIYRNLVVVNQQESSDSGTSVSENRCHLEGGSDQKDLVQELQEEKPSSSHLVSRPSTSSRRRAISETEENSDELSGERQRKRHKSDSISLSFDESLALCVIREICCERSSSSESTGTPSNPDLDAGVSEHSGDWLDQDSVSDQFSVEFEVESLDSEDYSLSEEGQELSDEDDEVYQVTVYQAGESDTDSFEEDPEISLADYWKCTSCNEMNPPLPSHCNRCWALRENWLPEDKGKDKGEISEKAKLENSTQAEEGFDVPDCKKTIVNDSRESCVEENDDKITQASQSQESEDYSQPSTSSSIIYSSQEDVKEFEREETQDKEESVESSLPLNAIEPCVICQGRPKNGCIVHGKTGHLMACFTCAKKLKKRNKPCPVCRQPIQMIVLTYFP
Series [3] addresses T1, Tumour suppressor p53/oncoprotein Mdm2. The series can be described thus: Inhibition of p53-MDM2 (unknown origin) interaction using 0.2% BSA buffer after 1 hr by HTRF assay. The series is classed as protein assay.
A short description of series [4]: Apparent terminal half life in C57 mouse at 5 mg/kg, iv. Also noted: dose 5 mg/kg, route intravenous. Conditions: in vivo, read-out: betat1/2(app) (converted). The series is classed as ADME, organism-based. Put shortly: (§1)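 Male C57 mice received a single dose, given orally or intravenously in separate arms. Plasma pharmacokinetic parameters were derived from the resulting concentration–time data and reported as means.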

The nature of series [5]: Oral bioavailability in C57 mouse at 25 mg/kg. The series is classed as ADME, organism-based. Conditions: in vivo. Put shortly: as §1
Series [6] in a line: Cmax in C57 mouse at 25 mg/kg, po. More on the design: dose 25 mg/kg, route oral. The series is classed as ADME, organism-based. Conditions: in vivo. Put shortly:
as §1

Series [7] can be described thus: Total plasma clearance in C57 mouse at 5 mg/kg, iv. The series is classed as ADME, organism-based. More on the design: dose 5 mg/kg, route intravenous. In short, it runs like this:
as §1

Series [8] can be described thus: Cmax in C57 mouse at 50 mg/kg, po. The class given is ADME, organism-based. Also noted: dose 50 mg/kg, route oral. Particulars: in vivo. In short, it runs like this: as §1
A short description of series [9]: Oral bioavailability in C57 mouse at 50 mg/kg. The series is classed as ADME, organism-based. Conditions: in vivo. Put shortly: as §1

Regarding `COc1cc(NC(=O)[C@@H]2N[C@@H](CC(C)(C)C)[C@@]3(C(=O)Nc4cc(Cl)ccc43)[C@H]2c2cccc(Cl)c2F)ccc1C(=O)O`, the IC50 with RKO turned out to be 240 nM; in the series with SW480 it was 14400 nM; in series [1], 50 nM; with MDA-MB-435, 11500 nM.
For the compound `COc1cc(NC(=O)[C@H]2N[C@H](CC(C)(C)C)[C@]3(C(=O)Nc4cc(Cl)ccc43)[C@@H]2c2cccc(Cl)c2F)ccc1C(=O)O`, the figures for the IC50 in series [2] and in series [3] were 3090 nM and 3740 nM, respectively.
As for `COc1cc(C(=O)O)ccc1NC(=O)[C@@H]1N[C@@H](CC(C)(C)C)[C@@]2(C(=O)Nc3cc(Cl)ccc32)[C@H]1c1cccc(Cl)c1F`, the half-life in series [4] is 11.1 h. Also, the bioavailability in series [5] amounted to 21%. For the same compound, the IC50 with RKO worked out at 20 nM; in the series with SW480 it was 9800 nM; in series [1] it was 10 nM; in the series on MDA-MB-435, 12100 nM. This compound also had a Cmax in series [6] of 800 ng/mL. The clearance in [7] was 34.6 mL/min/kg.
For the compound `CC(C)(C)C[C@@H]1N[C@@H](C(=O)Nc2ccc(C(N)=O)cc2)[C@H](c2cccc(Cl)c2F)[C@]12C(=O)Nc1cc(Cl)ccc12`, in [4], the half-life is 10.4 h. Besides, the IC50 in [2] amounted to 5 nM; with RKO, 150 nM; in the series with SW480, 14300 nM; in series [1] it was 70 nM; in the series on MDA-MB-435 it was 11600 nM; in series [3] it was 5 nM. Also, the peak level in series [8] (Cmax) was 8300 ng/mL. This compound returned a bioavailability in series [9] of 63%. In series [7], this compound had a clearance of 3.5 mL/min/kg.
On to `COc1cc(NC(=O)[C@@H]2N[C@@H](CC(C)(C)C)[C@@]3(C(=O)Nc4cc(Cl)ccc43)[C@H]2c2cccc(Cl)c2F)ccc1C(N)=O`, for which the IC50 in the series on RKO is 90 nM; in the series with SW480 it was 3960 nM; in series [1], 80 nM; in the series on MDA-MB-435, 6920 nM.
Consider `CC(C)(C)C[C@@H]1N[C@@H](C(=O)Nc2ccc(C(N)=O)cc2F)[C@H](c2cccc(Cl)c2F)[C@]12C(=O)Nc1cc(Cl)ccc12`, for which the half-life in series [4] was 15.3 h. In addition, the IC50 amounted to 7 nM in series [2]; 220 nM with RKO; 7100 nM in the series on SW480; 120 nM in [1]; 10000 nM in the series on MDA-MB-435; 7 nM in series [3]. For the same compound, the peak level in series [8] (Cmax) was 13100 ng/mL. This compound also showed a bioavailability in series [9] of 75%. The compound also showed a clearance in [7] of 3.4 mL/min/kg.
On to `CC(C)(C)C[C@@H]1N[C@@H](C(=O)Nc2ccc(OCCO)cc2)[C@H](c2cccc(Cl)c2F)[C@]12C(=O)Nc1cc(Cl)ccc12`, for which the IC50 was 280 nM in the series on RKO; 11300 nM in the series with SW480; 180 nM in [1]; 10800 nM with MDA-MB-435; 8 nM in series [3].
Consider `COc1cc(OCCO)ccc1NC(=O)[C@@H]1N[C@@H](CC(C)(C)C)[C@@]2(C(=O)Nc3cc(Cl)ccc32)[C@H]1c1cccc(Cl)c1F`, for which the half-life in series [4] was 6.6 h. The bioavailability in [5] was determined as 55%. The IC50 is 16 nM in the series with RKO, 4450 nM in the series on SW480, 8 nM in series [1] and 9500 nM in the series with MDA-MB-435. The highest level in series [6] (Cmax) was 4300 ng/mL. The clearance in series [7] amounted to 6.7 mL/min/kg.
On to `COc1cc(C(N)=O)ccc1NC(=O)[C@@H]1N[C@@H](CC(C)(C)C)[C@@]2(C(=O)Nc3cc(Cl)cc(F)c32)[C@H]1c1cccc(Cl)c1F`, for which the IC50 was 80 nM in the series on RKO; 10500 nM in the series with SW480; 120 nM in series [1]; 12000 nM in the series with MDA-MB-435; 6 nM in series [3].
As for `CC(C)(C)C[C@@H]1N[C@@H](C(=O)Nc2ccc(C(N)=O)cc2)[C@H](c2cccc(Cl)c2F)[C@]12C(=O)Nc1cc(Cl)c(F)cc12`, in series [4], the half-life is 8.8 h. In [8], the Cmax was determined as 8700 ng/mL. For the same compound, in series [9], the bioavailability was found to be 45%. For the same compound, the IC50 in the series with RKO is 430 nM; in the series with SW480 it was 15200 nM; in series [1], 180 nM; in the series on MDA-MB-435 it was 10900 nM. The compound further returned a clearance in [7] of 2.6 mL/min/kg.
For `CC(=O)N1CCCC([C@]2(Cc3cccc(Cl)c3)C(=O)Nc3cc(Cl)ccc32)C1` (stereo partly specified), in series [3], the IC50 amounted to 3900 nM.
For `COc1cc(C(N)=O)ccc1NC(=O)[C@@H]1N[C@@H](CC(C)(C)C)[C@@]2(C(=O)Nc3c2ccc(Cl)c3F)[C@H]1c1cccc(Cl)c1F` (racemic), the IC50 in [2] was 15 nM; in the series on RKO it was 1080 nM; in the series on SW480, 7500 nM; in [1], 670 nM; with MDA-MB-435 it was 9400 nM; in [3] it was 18 nM.
